This passage reports yeast fitness results from the RNAGym collection of RNA variant scans (doi:10.1126/science.aae0568).

B1: tRNA (parent)
chain: GUUCCGUUGGCGUAAUGGUAACGCGUCUCCCUCCUAAGGAGAAGACUGCGGGUUCGAGUCCCGUACGGAACG

Variants at the floor of the assay were thinned out.

The variants in the data set derive from B1. Put plainly: yeast fitness relative to wild type (ratio to wild type); higher = fitter; tRNA-Arg(CCU), competitive growth, 37 C, YPD. Put shortly:
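A pool of Saccharomyces cerevisiae strains, each with a tRNA-Arg(CCU) gene variant at the native genomic locus, was competed in YPD at 37°C for 24 hours across six parallel replicates. The variants had been chemically synthesised at a 3% per-site mutation rate over 69 sites, and gene amplicons before and after competition were read by 100-nucleotide paired-end sequencing. Darwinian fitness relative to wild type rested on changes in genotype frequencies. Genotypes required ≥ 100 starting reads, and estimates < 0.5 were set to 0.5.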
With G12C C29A, the yeast fitness worked out at 0.684. In the case of C5G U16C A20G, the yeast fitness was ≤ 0.5. C31G C34U: the yeast fitness stood at 0.626.

G12A C34U A37U G41A G50C: the yeast fitness worked out at 0.561.

On to U8A A15U A37C G68A, for which the yeast fitness is ≤ 0.5.

For the variant A45G C49U A69U, the yeast fitness amounted to 1.04. On to C4U C29G C30U, for which the yeast fitness is ≤ 0.5. As for G18A C49U, the figure is 0.892. The result for U7A G50A C60G U64G reads ≤ 0.5. As for A15U G38C G39A A43C C60G A65C, the figure is 0.559; as for U7G C31U, 0.98.

As to U13A A15G U47A U64G, the yeast fitness is ≤ 0.5. Regarding C31A G56A A65G C66A G68C, the yeast fitness was found to be 0.562. Turning to G25C C34G A45U, the yeast fitness is ≤ 0.5. The result for C33U A36G G41A C61G reads ≤ 0.5; that for C4U A37C, 0.884; that for A45U A57U U59G U64G, ≤ 0.5. As for U2C G6A C61G, the figure is ≤ 0.5; as for A43G U54C, 0.905; as for G6C C22A C33G G48C, ≤ 0.5. Regarding C4A C5G A20C A40U A65C, the yeast fitness is ≤ 0.5. As for C24G G52A, the yeast fitness amounted to 0.566. As to C30A G52A, the yeast fitness stood at 0.813. As for U2A C5G G63C G67C A69U, the figure is ≤ 0.5. The result for A14C U16C C61U reads ≤ 0.5; that for U16G G23A A40U, ≤ 0.5; that for C5U U8C C27U G48A C62A C66U, ≤ 0.5. As to G39C A40U A65C, the yeast fitness was ≤ 0.5. As for G6A U8C G10C, the figure is ≤ 0.5; as for A42C C60U, 0.749. A15C U16C A36U A65C: the yeast fitness was ≤ 0.5. Regarding A15C C31G C33G C55U, the yeast fitness was ≤ 0.5. For U8C A36G, the yeast fitness was determined as 0.865. As for C4U C5A G68C, the yeast fitness is 0.551. As for U8G C27A C61A, the yeast fitness is ≤ 0.5. The result for U8G G48A reads 0.531; that for U19C U28C G48C A70C, ≤ 0.5. As to G12A U19G A20G U35C A40U, the yeast fitness is ≤ 0.5. As to U16A A37C C55U, the yeast fitness is ≤ 0.5.

C27G U35A A45U G67A: the yeast fitness is 0.612. The result for A15G C24G C66G G67A reads 0.64. As for G9A A40U, the figure is 1.06; as for U16C G48C, 0.894; as for U32A A37C C60A, ≤ 0.5. As for U8A C31G A42C C55U G68A, the figure is ≤ 0.5; as for C4A G25C U32A A40C, ≤ 0.5; as for G56C A57C, 0.529. Regarding G12U C60G, the yeast fitness was ≤ 0.5. With A14C A15C A21U A57G, the yeast fitness was ≤ 0.5. For the variant C22G A45U G48C, the yeast fitness is 0.511. As for U2A G6A C11U C31G A69U, the figure is ≤ 0.5; as for U3C C31U G58C, 0.712. As for A36U G58C C60U, the figure is ≤ 0.5; as for U16A A20G C34U G56C, 0.509.

Consider A20G C30A C31U A45C C55G, for which the yeast fitness was ≤ 0.5. As for U13A C22U A37G, the figure is 0.533. As for A57U A65U G68C A69G, the yeast fitness was ≤ 0.5. As for C5U G18A A40U U47C G68A, the figure is 0.617; as for G6A A57U G68U A70G, ≤ 0.5; as for G12C C22G G23A C55A, ≤ 0.5. As for G18C C24G C34U C49A U64C G67A, the figure is ≤ 0.5; as for C29U A69C, 0.939. The result for U26G A45C reads 0.795; that for C11A C31G A42U C62A C66U A69U, ≤ 0.5. Consider G10C A14C C61U, for which the yeast fitness was ≤ 0.5. As for U7A C29U C62U, the figure is ≤ 0.5.

Consider G10A C30G A36C G58A, for which the yeast fitness is ≤ 0.5. The result for C11A A15U reads 0.658.

On to U13G C24G G51A, for which the yeast fitness was ≤ 0.5. As for C5G A14U C30A C62A, the figure is ≤ 0.5; as for C5G C66A A69G A70C, ≤ 0.5; as for A14U C31U G51A G63C, ≤ 0.5. The result for C5G C30G G38C G56C reads 0.621; that for C29A G41A A43C C49U, ≤ 0.5; that for C11A C31A G44C, ≤ 0.5. As for C11G A14U G17A A36G G41A C55G C61A, the figure is ≤ 0.5; as for A21U C22U U32A G52C, ≤ 0.5. As to U3C G58C, the yeast fitness came out at 0.97. As for C4A C34G G39C, the figure is ≤ 0.5. The result for G9C U13A G41A C62U reads ≤ 0.5; that for C11A A14C, 0.683.

Turning to C24U U47A U64C C66U, the yeast fitness was ≤ 0.5. The result for C29G U47A G48A reads 0.553; that for C11U C29U C66G, ≤ 0.5; that for C5U U47C G51A, 0.548. The result for U8A C22U G56A U59A reads ≤ 0.5; that for C27U C29A C49A, ≤ 0.5.

On to A40G A43U, for which the yeast fitness was found to be 0.995. The result for G10A G38A A45G A70G reads ≤ 0.5; that for U3A G12C G58A C66U, ≤ 0.5; that for C11A U35A C61U G67A, ≤ 0.5. As for C4G A15U G56C, the figure is ≤ 0.5; as for C5G G23C A36C, ≤ 0.5. The result for C5G C29G C46G reads ≤ 0.5.

For the variant G6A U26G C30U G52A, the yeast fitness was ≤ 0.5. As for A14C A42G U47C, the figure is ≤ 0.5; as for C5U U7A A45G G67A, ≤ 0.5; as for G10C A21C C22G A36G A57C, ≤ 0.5. Regarding A14U C30A G38A C55A A65C, the yeast fitness is ≤ 0.5. The result for C11G G18C C27A C66U reads 0.636. The result for C24G A65U reads 0.742; that for U19A G41A A42G G58U G63C, ≤ 0.5; that for G6C U53C A65G, ≤ 0.5. As for G41A G50A C60U C66G, the figure is ≤ 0.5; as for U8C G18C A21C C61U C66U, ≤ 0.5. On to A14G A15C U26C U35G C49G, for which the yeast fitness was ≤ 0.5. The result for C4A C24U reads 0.733; that for U2C C4U C46U G50U C55U, ≤ 0.5. The result for U3A C4G G9A C11G A45U reads ≤ 0.5. As for U32C C55U A69C, the figure is 0.63; as for C31A C66G, 0.615; as for G10C A14C A21U C31U, 0.773. With C27A C31U A36U A45C, the yeast fitness is ≤ 0.5.

On to C46G A57C G58A G67A, for which the yeast fitness is ≤ 0.5. As for U2C U16G, the figure is 0.96; as for G17A A43G A45G C62G, ≤ 0.5; as for C4U G25C, 0.999. G63U U64A: the yeast fitness was 0.676.

Take G17A U19A C30U G67A: the yeast fitness is ≤ 0.5. As for C24U U35C A70C, the yeast fitness was 0.671. As for U3A A21G C34G A40G C60G C62G, the figure is ≤ 0.5; as for C22G G67A, 0.819. The result for C11U A14U C24G G44A C49U G67U reads ≤ 0.5. Take A15G G39C C46U: the yeast fitness stood at 0.689. In the case of C5A C31G U54C, the yeast fitness worked out at 0.588.

Consider C4U U7A A45U A57G, for which the yeast fitness was ≤ 0.5. As for U7G A37G, the figure is 0.633.

G18C G23A C61A: the yeast fitness is ≤ 0.5.

Regarding C27G U32G A36C C46G, the yeast fitness is ≤ 0.5. The result for U19C A20C G50C U64C reads ≤ 0.5. As for C4A G56A, the figure is 0.88; as for G10C G25A U64C, ≤ 0.5; as for C22G C24U G44C, 0.59.

For U8A C31U C60A C62G A70C, the yeast fitness is ≤ 0.5. The result for G12A G25C C60U A69C reads ≤ 0.5; that for C11U U16C U28C A43C, ≤ 0.5. As for G12A C31U C61G, the figure is 0.543; as for C5A A40U, 0.849. As for A14U U28A C46G, the figure is ≤ 0.5. For the variant C24G A36G U64C A65U, the yeast fitness is ≤ 0.5. As for U8A G25C A37C A65C, the figure is ≤ 0.5; as for G6C U8C C29G C61U, ≤ 0.5; as for A14C A43U G63C, ≤ 0.5.

As for C29U C33U U35C U54A, the yeast fitness is ≤ 0.5. Regarding U8A A21U C30U G48A G67C A69U, the yeast fitness was ≤ 0.5. As for U16A G48C, the figure is 0.967; as for A21C C22G U32A G56C, ≤ 0.5. The result for A37C G39C reads 0.534; that for C11G U19G, 0.577; that for G10A C22U G56C A69U, ≤ 0.5. A37U G38C G63A: the yeast fitness is ≤ 0.5. As for G12A G25C, the figure is 0.961; as for A15U C24G G38A, 0.551; as for U3A C27G A43C, ≤ 0.5. As for U26C U32C C33G A42C C49G G58C C62G, the figure is ≤ 0.5; as for C11A G41A G67U G68C, 0.567; as for C22G C27G C31G G48A C61G A69U, ≤ 0.5. As for C5A C33U C46A, the yeast fitness is ≤ 0.5. As for C5U C33U, the figure is 0.71. Regarding U7G G58A, the yeast fitness was found to be 0.942. As for G18A G25C A70U, the figure is 0.555; as for C5A U7G A14C U16G A43G U53C C62G, ≤ 0.5. The result for U2A U3G A36U reads ≤ 0.5. As for U3G U26A, the figure is 0.944; as for U16C C30U C34G C49A A70U, ≤ 0.5. Take C33A A42C A45C U47G: the yeast fitness was 0.515. The result for A42U reads 0.978.
